Many of the other results were omitted from the sample, so hits are more common in it than they were.
GSH bead fluor – GSH bead compound fluorescence profile; GSH beads flow cytometry, compound fluorescence 488/530 nm; hits give high values; fluorescence (KMESF) at 10 µM; 0.25% of 190,000 active; in the data active = fluorescence above about 89;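 note: glutathione beads carrying GST-tagged Bcl family fusion proteins plus one bare bead set; values are compound well signal with DMSO vehicle wells as background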
Avidin fluor – compound fluoresces at 488/530 nm on avidin beads; compound fluorescence 488/530 nm, flow cytometry; hits give high values; fluorescence (KMESF) at 10 µM; 0.38% of 220,000 active; in the data active = fluorescence above about 47
Lmaj promast – Leishmania major promastigote growth inhibition | Leishmania major promastigotes, resazurin fluorescence viability | inhibition, % at 10 µM | 9% of 200,000 active | AID 1063;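 note: promastigotes grown with compound for 44 hours at 28 °C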
ABCG2 block – blocks JC-1 efflux by human ABCG2 transporter | Q9UNQ0 | IgMXP3 cells, flow cytometry | inhibition, % at 6.6 µM | 0.1% of 190,000 active | AID 1325;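 active = inhibition above 80%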;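 note: 0% = DMSO and 100% = nicardipine control wells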
Target sequence (Q9UNQ0 whole entry, looked up): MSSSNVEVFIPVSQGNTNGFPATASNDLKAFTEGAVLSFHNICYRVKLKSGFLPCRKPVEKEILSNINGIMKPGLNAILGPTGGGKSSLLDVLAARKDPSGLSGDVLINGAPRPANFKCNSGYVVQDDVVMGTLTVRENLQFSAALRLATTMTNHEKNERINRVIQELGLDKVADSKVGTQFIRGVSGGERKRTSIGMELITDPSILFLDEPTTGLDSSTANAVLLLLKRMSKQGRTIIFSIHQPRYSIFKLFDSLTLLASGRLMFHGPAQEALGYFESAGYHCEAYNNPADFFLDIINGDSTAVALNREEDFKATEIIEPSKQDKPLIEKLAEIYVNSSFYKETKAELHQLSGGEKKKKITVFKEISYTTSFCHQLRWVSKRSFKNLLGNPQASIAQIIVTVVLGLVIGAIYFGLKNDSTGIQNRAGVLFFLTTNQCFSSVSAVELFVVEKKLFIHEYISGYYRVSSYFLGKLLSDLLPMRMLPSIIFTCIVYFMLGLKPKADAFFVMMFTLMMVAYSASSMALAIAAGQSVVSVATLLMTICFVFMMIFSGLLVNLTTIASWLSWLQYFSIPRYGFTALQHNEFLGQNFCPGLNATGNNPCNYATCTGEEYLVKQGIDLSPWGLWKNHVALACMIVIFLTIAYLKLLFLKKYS
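Incubation: cells with compound and JC-1, 10 min at 25 °C, rotating, no wash / Test system: IgMXP3 (ABCG2) plus far-red-tagged CCRF-Adr (ABCB1) cells / Compound dosing: one concentration, 6.6 µM final / Also added: JC-1 fluorescent substrate / Evaluation: efflux inhibition in percent versus controls / Detection: flow cytometry, 530 nm JC-1 signal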
ABCB1 inh – human ABCB1 inhibition, ABCG2 as counter-screen; CCRF-Adr cells, JC-1 efflux, flow cytometry; inhibition, % at 6.6 µM; 0.067% of 190,000 active; in the data active = inhibition above about 40%;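 note: 0% = vehicle and 100% = reference inhibitor; higher value means more JC-1 retained so stronger ABCB1 efflux block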
PKD1 kinase inh – PKD1 (human) kinase inhibition; AID 797; inhibition, % (no concentration beside the values); Q15139; 0.056% of 200,000 active; PKD1 kinase fluorescence polarization assay
Active calls of the source: *. Cut-off read from the data, not from the text of the source, unless noted: active = inhibition above about 50%; inactive = the rest.

For Nc1nc(-c2ccco2)c(-c2ccco2)s1 the results were GSH bead fluor 4, Avidin fluor 4, Lmaj promast 45.7, ABCG2 block 0.0, ABCB1 inh -0.1 and PKD1 kinase inh -12.4.
Screening O=C(NNC(=S)NC(=O)C12CC3CC(CC(C3)C1)C2)c1ccncc1 returned GSH bead fluor 38, Avidin fluor 11, Lmaj promast 77.8*, ABCG2 block 8.4, ABCB1 inh 0.4 and PKD1 kinase inh -7.7.
Screening COc1ccccc1C(=O)C1CCCN(Cc2cccc3nccnc23)C1 (centres undefined) returned GSH bead fluor 14, Avidin fluor 11, Lmaj promast 1.2, ABCG2 block 2.8, ABCB1 inh 0.6 and PKD1 kinase inh -4.1.
`CCCNC1=CC(=O)CC(C)(C)C1` gave GSH bead fluor 12, Avidin fluor 3, Lmaj promast -5.2, ABCG2 block 0.7, ABCB1 inh -0.1 and PKD1 kinase inh -2.8.
For CCOC(=O)c1cc(CC)sc1NC(=O)c1ccc([N+](=O)[O-])c(N2CCOCC2)c1 the results were GSH bead fluor 16, Avidin fluor 2, Lmaj promast 7.8, ABCG2 block -1.3, ABCB1 inh -0.6 and PKD1 kinase inh -8.9.
`O=c1[nH]c(SCc2nc3c(cnn3-c3ccccc3)c(=O)[nH]2)nc2ccccc12` gave GSH bead fluor 9, Avidin fluor 18, Lmaj promast -0.3, ABCG2 block 0.0, ABCB1 inh 0.0 and PKD1 kinase inh -6.7.
`O=c1c2ccccc2c(C=Nc2cccc(S(=O)(=O)NCc3ccco3)c2)c(O)n1-c1ccc(Cl)cn1` gave GSH bead fluor 11, Avidin fluor 12, Lmaj promast 51.0*, ABCG2 block -6.2, ABCB1 inh -1.0 and PKD1 kinase inh -2.1.
Screening CCOC(=O)COc1c(/C=N\O)cc(Cl)cc1OC returned GSH bead fluor 11, Avidin fluor 22, Lmaj promast -8.2, ABCG2 block 11.3, ABCB1 inh 0.9 and PKD1 kinase inh -7.9.
Screening Cc1cc(C)nc(-n2nc(C)c(Sc3ccc(F)cc3)c2N)n1 returned GSH bead fluor 18, Avidin fluor 24, Lmaj promast 97.0*, ABCG2 block 36.6, ABCB1 inh 2.6 and PKD1 kinase inh -7.3.
O=C(O)C1Cc2[nH]cnc2C(c2ccccc2O)N1 (centres undefined) was read as GSH bead fluor 9, Avidin fluor 6, Lmaj promast -1.4, ABCG2 block 0.5, ABCB1 inh -0.1 and PKD1 kinase inh 6.7.
N#C/C(=C/c1ccccc1)C(=O)NCc1ccccc1 was read as GSH bead fluor 20, Avidin fluor 11, Lmaj promast 24.7, ABCG2 block 6.9, ABCB1 inh 0.2 and PKD1 kinase inh -4.9.
Screening COc1ccc(S(=O)(=O)N(CCCN2CCOCC2)Cc2cccc3ccccc23)cc1 returned GSH bead fluor 34, Avidin fluor 16, Lmaj promast 99.0*, ABCG2 block 10.1, ABCB1 inh 10.8 and PKD1 kinase inh -0.8.
Screening CCC(=O)c1ccc(OCC(O)CN2CCN(S(=O)(=O)N3CCCCC3)CC2)cc1 (centres undefined) returned GSH bead fluor 22, Avidin fluor 5, Lmaj promast -2.0, ABCG2 block 1.5, ABCB1 inh 0.5 and PKD1 kinase inh -3.2.
Screening Oc1ccc(Br)cc1/C=N/N1CCCCC1 returned GSH bead fluor 6, Avidin fluor 15, Lmaj promast 51.6*, ABCG2 block 10.5, ABCB1 inh 6.5 and PKD1 kinase inh -2.4.
O=C(C(c1ccccc1)c1ccccc1)N1CC[C@@]2(O)CCCC[C@H]2C1 was read as Avidin fluor 6.
`COc1cc2c(cc1OC)CN(CCC(=O)c1ccc(Br)cc1)CC2` gave GSH bead fluor 10, Avidin fluor 12, Lmaj promast 60.9*, ABCG2 block 0.4, ABCB1 inh 0.0 and PKD1 kinase inh 5.1.
`CN1CC(=O)N(CC(=O)NCc2ccc3c(c2)OCO3)C1=O` gave GSH bead fluor 283*, Avidin fluor 8, Lmaj promast 2.8, ABCG2 block 3.0, ABCB1 inh 0.8 and PKD1 kinase inh -0.1.

Bioassay records (PubChem)
